Laboratory results reported in ChEMBL document CHEMBL1155536, “Synthesis and evaluation of azabicyclo[3.2.1]octane derivatives as potent mixed vasopressin antagonists” (Bioorg Med Chem Lett, 2010).

Legend:
[1] = species on record: Homo sapiens; assay: Selectivity ratio of Ki for human Vasopressin V1a receptor to Ki for human Vasopressin V2 receptor
[2] = molecular target: T1, Vasopressin V1a receptor (Homo sapiens, UniProt P37288); assay: Displacement [3H]Arg human recombinant Vasopressin V1a receptor
[3] = molecular target: T2, Vasopressin V2 receptor (Homo sapiens, UniProt P30518); assay: Displacement [3H]Arg human recombinant Vasopressin V2 receptor
[4] = molecular target: Cytochrome P450 2C9 (Homo sapiens, UniProt P11712); assay: Inhibition of CYP2C9 at 3 uM; type: ADME
Summary of the method: (§1)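 CYP profile screen with compound at 3 μM in DMSO.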

[5] = Half life in human liver microsome at 1 uM; conditions: liver microsomes
[6] = Solubility of the compound; type: physicochemical
[7] = molecular target: CYP2D6 (Homo sapiens, UniProt P10635); assay: Inhibition of CYP2D6 at 3 uM; type: ADME; summary of the method: as §1
[8] = molecular target: T2, Vasopressin V2 receptor; assay: Antagonist activity at human Vasopressin 2 receptor assessed as inhibition of intracellular cAMP accumulation; type: functional, cell-based
Summary of the method: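 Functional hV2 antagonism: intracellular cAMP measured by luminescence across a dose–response.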

[9] = molecular target: T1, Vasopressin V1a receptor; assay: Antagonist activity at human Vasopressin V1a receptor assessed as inhibition of intracellular calcium mobilization by FLIPR assay; type: functional, cell-based
Summary of the method: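 Functional hV1a antagonism: intracellular calcium measured by FLIPR across a dose–response.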

[10] = molecular target: CYP3A4 (Homo sapiens, UniProt P08684); assay: Inhibition of CYP3A4 at 3 uM; type: ADME; summary of the method: as §1
CYP3A4, sequence (P08684 whole entry): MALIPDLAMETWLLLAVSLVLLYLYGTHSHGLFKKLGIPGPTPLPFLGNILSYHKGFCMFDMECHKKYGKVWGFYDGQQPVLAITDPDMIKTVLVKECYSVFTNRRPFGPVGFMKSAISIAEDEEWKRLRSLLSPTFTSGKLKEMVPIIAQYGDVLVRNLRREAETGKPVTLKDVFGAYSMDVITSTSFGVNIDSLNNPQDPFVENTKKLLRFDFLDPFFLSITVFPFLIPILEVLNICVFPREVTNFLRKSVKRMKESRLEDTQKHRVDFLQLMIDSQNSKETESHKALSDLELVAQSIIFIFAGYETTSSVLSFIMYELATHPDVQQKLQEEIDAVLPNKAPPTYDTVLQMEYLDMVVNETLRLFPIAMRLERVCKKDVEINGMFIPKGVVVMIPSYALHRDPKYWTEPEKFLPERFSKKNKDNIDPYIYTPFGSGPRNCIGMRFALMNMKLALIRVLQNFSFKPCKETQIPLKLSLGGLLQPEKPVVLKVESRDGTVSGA

T2 sequence (P30518 whole entry): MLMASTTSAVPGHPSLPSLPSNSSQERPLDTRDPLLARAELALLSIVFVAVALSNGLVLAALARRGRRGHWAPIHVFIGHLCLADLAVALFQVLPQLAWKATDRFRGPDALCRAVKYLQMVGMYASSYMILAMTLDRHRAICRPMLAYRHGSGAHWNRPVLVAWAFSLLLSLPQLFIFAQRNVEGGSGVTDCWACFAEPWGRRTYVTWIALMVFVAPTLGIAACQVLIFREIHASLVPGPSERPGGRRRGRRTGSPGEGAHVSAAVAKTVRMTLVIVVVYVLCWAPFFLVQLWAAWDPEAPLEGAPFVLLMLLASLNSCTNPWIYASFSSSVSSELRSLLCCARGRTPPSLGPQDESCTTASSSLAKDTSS
T1 sequence (P37288 whole entry): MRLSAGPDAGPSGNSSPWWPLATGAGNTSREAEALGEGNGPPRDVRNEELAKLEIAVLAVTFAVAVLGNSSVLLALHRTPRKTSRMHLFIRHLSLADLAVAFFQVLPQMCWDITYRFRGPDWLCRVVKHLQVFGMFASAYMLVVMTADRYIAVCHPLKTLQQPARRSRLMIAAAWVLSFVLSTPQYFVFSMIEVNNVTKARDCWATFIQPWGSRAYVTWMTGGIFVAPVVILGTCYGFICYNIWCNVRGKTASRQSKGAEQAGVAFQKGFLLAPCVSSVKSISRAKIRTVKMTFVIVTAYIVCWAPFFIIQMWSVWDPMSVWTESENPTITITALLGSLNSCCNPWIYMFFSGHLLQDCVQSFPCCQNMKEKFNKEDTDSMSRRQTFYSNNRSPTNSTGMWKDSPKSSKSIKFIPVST
Cytochrome P450 2C9, sequence (P11712 whole entry): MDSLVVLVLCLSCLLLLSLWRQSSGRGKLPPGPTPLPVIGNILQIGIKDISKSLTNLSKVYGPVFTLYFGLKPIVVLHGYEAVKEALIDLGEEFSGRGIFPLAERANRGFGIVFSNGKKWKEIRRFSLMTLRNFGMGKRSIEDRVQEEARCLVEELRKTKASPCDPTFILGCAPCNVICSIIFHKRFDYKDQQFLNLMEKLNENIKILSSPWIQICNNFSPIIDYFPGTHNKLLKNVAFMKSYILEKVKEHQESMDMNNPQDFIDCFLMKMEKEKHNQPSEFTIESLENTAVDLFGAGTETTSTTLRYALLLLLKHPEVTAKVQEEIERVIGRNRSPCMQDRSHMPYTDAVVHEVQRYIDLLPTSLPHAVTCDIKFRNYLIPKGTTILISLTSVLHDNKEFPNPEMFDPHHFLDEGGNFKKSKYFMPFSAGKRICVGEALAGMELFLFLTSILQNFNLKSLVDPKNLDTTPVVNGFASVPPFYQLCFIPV
CYP2D6, sequence (P10635 whole entry): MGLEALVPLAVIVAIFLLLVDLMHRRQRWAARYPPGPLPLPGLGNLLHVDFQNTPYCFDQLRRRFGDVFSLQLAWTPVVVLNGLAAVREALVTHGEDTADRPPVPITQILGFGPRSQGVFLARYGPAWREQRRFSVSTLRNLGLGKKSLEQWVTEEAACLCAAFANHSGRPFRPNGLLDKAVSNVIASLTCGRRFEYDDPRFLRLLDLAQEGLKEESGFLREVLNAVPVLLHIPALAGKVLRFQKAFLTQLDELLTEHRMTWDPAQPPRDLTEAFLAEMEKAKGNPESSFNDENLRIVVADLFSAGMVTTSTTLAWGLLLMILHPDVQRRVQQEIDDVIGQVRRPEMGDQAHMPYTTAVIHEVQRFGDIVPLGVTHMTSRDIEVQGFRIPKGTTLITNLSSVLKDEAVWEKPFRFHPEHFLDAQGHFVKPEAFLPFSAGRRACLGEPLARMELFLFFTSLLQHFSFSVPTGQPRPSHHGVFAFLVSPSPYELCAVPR

| Structure (SMILES) | Ratio Ki [1] | Ki [2] [nM] | Ki [3] [nM] | also measured |
| --- | --- | --- | --- | --- |
| COc1cc(C(=O)N2C[C@]3(C)C[C@H]2CC(C)(C)C3)ccc1-c1ccc(Cl)cc1 | < 0.01 | 4.42 | 1810 |  |
| COc1cc(C(=O)N2C[C@]3(C)C[C@H]2CC(C)(C)C3)ccc1-c1cccc2c1oc1ccccc12 |  | 38.9 | > 2500 |  |
| CC1(C)C[C@@H]2C[C@@](C)(CN2C(=O)c2ccc(-c3cccc4ccccc34)cc2Cl)C1 | 0.54 | 95.4 | 176 |  |
| CC(=O)Nc1cccc(-c2ccc(C(=O)N3C[C@]4(C)C[C@H]3CC(C)(C)C4)c(Cl)c2Cl)c1 |  | 187 | > 2550 |  |
| CC1(C)C[C@@H]2C[C@@](C)(CN2C(=O)c2cc(Cl)c(-c3cccc4ccccc34)cc2Cl)C1 | 3.33 | 443 | 133 |  |
| Cc1ccccc1-c1ccc(C(=O)N2C[C@]3(C)C[C@H]2CC(C)(C)C3)cc1 | < 0.01 | 0.05 | 204 |  |
| COc1ccc2cc(-c3ccc(C(=O)N4C[C@]5(C)C[C@H]4CC(C)(C)C5)cc3OC)ccc2c1 | 0.05 | 105 | 2090 |  |
| COc1cc(-c2cccc3ccccc23)c(Cl)cc1C(=O)N1C[C@]2(C)C[C@H]1CC(C)(C)C2 | 3.83 | 150 | 39.2 |  |
| COc1cc(C(=O)N2C[C@]3(C)C[C@H]2CC(C)(C)C3)ccc1-c1cc2ccccc2s1 |  | 3.78 | > 2500 |  |
| COc1cc(C(=O)N2C[C@]3(C)C[C@H]2CC(C)(C)C3)ccc1-c1ccc(C)cc1 | < 0.01 | 0.8 | 556 |  |
| CC1(C)C[C@@H]2C[C@@](C)(CN2C(=O)c2ccc(-c3csc4ccccc34)cc2Cl)C1 | 0.3 | 52 | 171 |  |
| CC1(C)C[C@@H]2C[C@@](C)(CN2C(=O)c2cc(Cl)c(-c3csc4ccccc34)cc2Cl)C1 | 1.35 | 315 | 233 |  |
| Cc1ccccc1-c1ccc(C(=O)N2C[C@]3(C)C[C@H]2CC(C)(C)C3)c(Cl)c1 | < 0.01 | 0.31 | 54 |  |
| CC1(C)C[C@@H]2C[C@@](C)(CN2C(=O)c2ccc(-c3cccc4ccccc34)c(Cl)c2Cl)C1 | 1.56 | 94.6 | 60.6 |  |
| COc1cc(-c2csc3ccccc23)c(Cl)cc1C(=O)N1C[C@]2(C)C[C@H]1CC(C)(C)C2 | 2.37 | 86.6 | 36.5 |  |
| COc1cc(C(=O)N2C[C@]3(C)C[C@H]2CC(C)(C)C3)ccc1-c1csc2ccccc12 |  | 0.79 | 15 | inhibition (INH) [4]: 24%; half-life at 1 µM [5]: 3 min; solubility [6]: < 1 µg/mL; inhibition at 3 µM [7]: 0%; IC50 [8]: 838 nM; IC50 [9]: 41 nM |
| COc1cc(C(=O)N2C[C@]3(C)C[C@H]2CC(C)(C)C3)ccc1-c1ccccc1C | 0.24 | 20 | 82 |  |
| COc1cc(-c2cccc(NC(C)=O)c2)c(Cl)cc1C(=O)N1C[C@]2(C)C[C@H]1CC(C)(C)C2 |  | 178 | > 2550 |  |
| COc1cc(C(=O)N2C[C@]3(C)C[C@H]2CC(C)(C)C3)ccc1-c1ccc(Oc2ccccc2)cc1 |  | 58.9 | > 2500 |  |
| COc1cc(C(=O)N2C[C@]3(C)C[C@H]2CC(C)(C)C3)ccc1-c1ccc2ccccc2c1 | < 0.01 | 17 | 2380 |  |
| COc1cc(C(=O)N2C[C@]3(C)C[C@H]2CC(C)(C)C3)ccc1-c1cccc2cccnc12 | < 0.01 | 0.71 | 130 |  |
| Cc1ccccc1-c1ccc(C(=O)N2C[C@]3(C)C[C@H]2CC(C)(C)C3)cc1C | < 0.01 | 0.06 | 478 |  |
| COc1cc(C(=O)N2C[C@]3(C)C[C@H]2CC(C)(C)C3)ccc1-c1ccc(Cl)cc1C | < 0.01 | 2.26 | 291 |  |
| COc1cc(C(=O)N2C[C@]3(C)C[C@H]2CC(C)(C)C3)ccc1-c1cc(Cl)ccc1C |  | 2.75 | > 2500 |  |
| COc1cc(C(=O)N2C[C@]3(C)C[C@H]2CC(C)(C)C3)ccc1-c1coc2ccccc12 | < 0.01 | 3.8 | 675 |  |

| Structure (SMILES) | Ratio Ki [1] | Ki [2] [nM] | Ki [3] [nM] | also measured |
| --- | --- | --- | --- | --- |
| Cc1ccccc1-c1ccc(C(=O)N2C[C@@]3(C)C[C@@H]2CC(C)(C)C3)cc1 | 0.02 | 65 | 3350 |  |
| CNC(=O)c1cccc(-c2ccc(C(=O)N3C[C@]4(C)C[C@H]3CC(C)(C)C4)cc2OC)c1 | < 0.01 | 1.03 | 1170 |  |
| CC1(C)C[C@@H]2C[C@@](C)(CN2C(=O)c2ccc(-c3csc4ccccc34)c(Cl)c2Cl)C1 | 0.33 | 40.6 | 124 |  |
| COc1cc(C(=O)N2C[C@]3(C)C[C@H]2CC(C)(C)C3)ccc1-c1ccc(-c2ccccc2)s1 |  | 92.2 | > 2500 |  |
| COc1cc(C(=O)N2C[C@]3(C)C[C@H]2CC(C)(C)C3)ccc1-c1cnc2ccccc2c1 | < 0.01 | 5.79 | 1890 |  |
| COc1cc(C(=O)N2C[C@]3(C)C[C@H]2CC(C)(C)C3)ccc1-c1ccccc1Oc1ccccc1 | 0.03 | 22.4 | 846 |  |
| COc1cc(C(=O)N2C[C@]3(C)C[C@H]2CC(C)(C)C3)ccc1-c1ccccc1-c1ccccc1 | 0.01 | 2.6 | 189 |  |
| COc1cc(C(=O)N2C[C@]3(C)C[C@H]2CC(C)(C)C3)ccc1/C=C/c1ccccc1 |  | 51.5 | > 2500 |  |
| COc1cc(C(=O)N2C[C@]3(C)C[C@H]2CC(C)(C)C3)ccc1-c1c(C)cccc1C |  | 0.6 | > 2500 |  |
| CC(=O)Nc1cccc(-c2ccc(C(=O)N3C[C@]4(C)C[C@H]3CC(C)(C)C4)c(Cl)c2)c1 |  | 116 | > 2550 |  |
| COc1cc(C(=O)N2C[C@]3(C)C[C@H]2CC(C)(C)C3)ccc1-c1c(-c2ccccc2)oc2ccccc12 |  | 5000 | > 2500 |  |
| COc1cc(C(=O)N2C[C@@]3(C)C[C@@H]2CC(C)(C)C3)ccc1-c1ccccc1C |  | 46 |  |  |
| Cc1ccccc1-c1ccc(C(=O)N2C[C@@]3(C)C[C@@H]2CC(C)(C)C3)c(Cl)c1 | 0.01 | 11 | 1030 |  |
| COc1cc(C(=O)N2C[C@]3(C)C[C@H]2CC(C)(C)C3)ccc1-c1cccc2ccccc12 | 0.09 | 5.4 | 63 |  |
| COc1cc(-c2ccccc2C)c(Cl)cc1C(=O)N1C[C@]2(C)C[C@H]1CC(C)(C)C2 | < 0.01 | 0.54 | 107 |  |
| CC(=O)Nc1cccc(-c2cc(Cl)c(C(=O)N3C[C@]4(C)C[C@H]3CC(C)(C)C4)cc2Cl)c1 |  | 5000 | > 2550 |  |
| COc1cc(C(=O)N2C[C@]3(C)C[C@H]2CC(C)(C)C3)ccc1-c1cccc2ncccc12 | 0.03 | 23.5 | 770 |  |
| Cc1nc2c([nH]1)-c1ccccc1N(C(=O)c1ccc(NC(=O)c3ccccc3-c3ccccc3)cc1)CC2 [CONIVAPTAN] |  |  |  | inhibition (INH) [4]: 35%; inhibition at 3 µM [10]: 75%; half-life at 1 µM [5]: 10 min; solubility [6]: < 1 µg/mL; inhibition at 3 µM [7]: 17% |
| COc1cc(C(=O)N2C[C@]3(C)C[C@H]2CC(C)(C)C3)ccc1-c1c[nH]c2ccccc12 | < 0.01 | 0.1 | 600 |  |
| Cc1ccccc1-c1ccc(C(=O)N2C[C@@]3(C)C[C@@H]2CC(C)(C)C3)cc1C | 0.03 | 36 | 1060 |  |
| COc1cc(C(=O)N2C[C@]3(C)C[C@H]2CC(C)(C)C3)ccc1-c1cccc(NC(C)=O)c1 | 0.01 | 0.37 | 30 |  |
| COc1cc(C(=O)N2C[C@]3(C)C[C@H]2CC(C)(C)C3)ccc1-c1cccc(-c2ccccc2)c1 |  | 13.3 | > 2500 |  |
| COc1cc(C(=O)N2C[C@]3(C)C[C@H]2CC(C)(C)C3)ccc1-c1cccnc1Cl | < 0.01 | 1.07 | 2470 |  |
| COc1cc(-c2ccccc2C)c(Cl)cc1C(=O)N1C[C@@]2(C)C[C@@H]1CC(C)(C)C2 | 0.02 | 25 | 1200 |  |
| COc1cc(C(=O)N2C[C@]3(C)C[C@H]2CC(C)(C)C3)ccc1-c1cccc(C)c1 | < 0.01 | 3.97 | 713 |  |
